Measurements from ChEMBL document CHEMBL1649438, “Activities of ceftobiprole and other cephalosporins against extracellular and intracellular (THP-1 macrophages and keratinocytes) forms of methicillin-susceptible and methicillin-resistant Staphylococcus aureus” (Antimicrob Agents Chemother, 2009).
Values after ≈ are worked out from the molar mass of the structure shown.

Assays:
Staphylococcus aureus [1] = test: Antimicrobial activity against Panton-valentine leucocidin-positive community-acquired methicillin-resistant Staphylococcus aureus N4090440 infected in human THP-1 cells assessed as bacterial count per mg of cell protein at high extracellular compound concentration after 24 hrs; assay type: functional
How it was run: (§1)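 THP-1 human macrophages infected with S. aureus (postphagocytosis inoculum 1.5 × 10^6 to 3.0 × 10^6 CFU/mg cell protein), then incubated 24 h with increasing extracellular antibiotic concentrations. Change in log10 CFU/mg cell protein from the postphagocytosis inoculum, n = 3. Hill function fitted on log-transformed data. Low-concentration value (E0) and high-concentration value (Emax) are extrapolated. Where a pH is given, concentrations are expressed as multiples of the broth MIC at that pH.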

Staphylococcus aureus [2] = test: Antimicrobial activity against Panton-valentine leucocidin-positive community-acquired methicillin-resistant Staphylococcus aureus N4042228 infected in human THP-1 cells assessed as change in bacterial count after 24 hrs; assay type: functional, organism-based; conditions: N4042228, THP-1, 24 h; how it was run: as §1
Staphylococcus aureus [3] = test: Antimicrobial activity against Panton-valentine leucocidin-positive community-acquired methicillin-resistant Staphylococcus aureus isolate MEH2225605 infected in human THP-1 cells assessed as bacterial count per mg of cell protein at high extracellular compound concentration after 24 hrs; assay type: functional; how it was run: as §1
Staphylococcus aureus [4] = test: Bacteriostatic activity against Panton-valentine leucocidin-positive community-acquired methicillin-resistant Staphylococcus aureus STA 44 infected in human THP-1 cells assessed as change in bacterial count after 24 hrs at pH 5.5; assay type: functional
How it was run: (§2)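 THP-1 macrophages infected as described previously, with a postphagocytosis inoculum of 1.5 × 10⁶ to 3.0 × 10⁶ CFU/mg cell protein. Cells were exposed 24 h to increasing extracellular antibiotic concentrations. Response is the change in log10 CFU/mg protein from the inoculum (n = 3), fitted to a Hill function. E0 and Emax were extrapolated to infinitely low and high concentrations. EC50 and static concentration (graphical interpolation) are expressed as multiples of the broth MIC at pH 5.5 or 7.4.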

Staphylococcus aureus [5] = test: Antimicrobial activity against Panton-valentine leucocidin-positive community-acquired methicillin-resistant Staphylococcus aureus STA 228 infected in human THP-1 cells assessed as bacterial count per mg of cell protein at high extracellular compound concentration after 24 hrs at pH 5.5; assay type: functional; how it was run: as §1
Staphylococcus aureus [6] = test: Antimicrobial activity against Panton-valentine leucocidin-positive community-acquired methicillin-resistant Staphylococcus aureus isolate MEH2225605 infected in human THP-1 cells assessed as change in bacterial count after 24 hrs at pH 5.5; assay type: functional, organism-based; conditions: isolate MEH2225605, THP-1, 24 h; how it was run: as §1
Staphylococcus aureus [7] = test: Bacteriostatic activity against Panton-valentine leucocidin-positive community-acquired methicillin-resistant Staphylococcus aureus isolate MEH2225605 infected in human THP-1 cells assessed as change in bacterial count after 24 hrs at pH 5.5; assay type: functional; how it was run: as §2
Staphylococcus aureus [8] = test: Antimicrobial activity against methicillin-susceptible Staphylococcus aureus […] infected in human THP-1 cells assessed as bacterial count per mg of cell protein at low extracellular compound concentration after 24 hrs at pH 7.4; assay type: functional; conditions: pooled result: one value given for 6 cell lines, strains, targets or settings
How it was run: (§3)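 Human THP-1 macrophage-like cells were infected with S. aureus to a postphagocytosis inoculum of 1.5 × 10^6 to 3.0 × 10^6 CFU/mg cell protein. Cells were then exposed 24 h to increasing extracellular antibiotic concentrations. Response was the log10 CFU change per mg protein from the postphagocytosis inoculum, n = 3. A Hill function was fitted on log-transformed axes. E0 and Emax were extrapolated to infinitely low and high concentrations. Cs was read by graphical interpolation. Concentrations were expressed as multiples of the broth MIC at pH 5.5 or pH 7.4.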

Staphylococcus aureus [9] = test: Bacteriostatic activity against methicillin-susceptible Staphylococcus aureus […] infected in human THP-1 cells assessed as change in bacterial count after 24 hrs at pH 7.4; assay type: functional; how it was run: as §3
Staphylococcus aureus [10] = test: Antimicrobial activity against hospital-acquired vancomycin-resistant Staphylococcus aureus VRS1 infected in human THP-1 cells assessed as change in bacterial count after 24 hrs at pH 5.5; assay type: functional, cell-based; conditions: VRS1, THP-1, 24 h; how it was run: as §2
Staphylococcus aureus [11] = test: Antimicrobial activity against methicillin-susceptible Staphylococcus aureus ATCC 11632 infected in human THP-1 cells assessed as bacterial count per mg of cell protein at high extracellular compound concentration after 24 hrs at pH 5.5; assay type: functional; how it was run: as §3
Staphylococcus aureus [12] = test: Antimicrobial activity against methicillin-susceptible Staphylococcus aureus ATCC 11632 infected in human THP-1 cells assessed as change in bacterial count after 24 hrs at pH 5.5; assay type: functional, organism-based; conditions: ATCC 11632, THP-1, 24 h; how it was run: as §2
Staphylococcus aureus [13] = test: Antimicrobial activity against hospital-acquired methicillin-resistant Staphylococcus aureus ATCC 33591 infected in human THP-1 cells assessed as change in bacterial count after 24 hrs at pH 5.5; assay type: functional, organism-based; conditions: ATCC 33591, THP-1, 24 h; how it was run: as §2
Staphylococcus aureus [14] = test: Antimicrobial activity against hospital-acquired methicillin-resistant Staphylococcus aureus ATCC 33592 infected in human THP-1 cells assessed as change in bacterial count after 24 hrs at pH 5.5; assay type: functional, organism-based; conditions: ATCC 33592, THP-1, 24 h; how it was run: as §2
Staphylococcus aureus [15] = test: Antimicrobial activity against hospital-acquired methicillin-resistant Staphylococcus aureus […] infected in human THP-1 cells assessed as change in bacterial count after 24 hrs at pH 5.5; assay type: functional, organism-based; conditions: THP-1, 24 h; how it was run: as §2
Staphylococcus aureus [16] = test: Antimicrobial activity against hospital-acquired methicillin-resistant Staphylococcus aureus […] infected in human THP-1 cells assessed as change in bacterial count after 24 hrs at pH 7.4; assay type: functional, organism-based; conditions: THP-1, 24 h; how it was run: as §2
Staphylococcus aureus [17] = test: Bacteriostatic activity against hospital-acquired vancomycin-intermediate Staphylococcus aureus NRS18 infected in human THP-1 cells assessed as change in bacterial count after 24 hrs at pH 7.4; assay type: functional; how it was run: as §3
Staphylococcus aureus [18] = test: Antimicrobial activity against Panton-valentine leucocidin-positive community-acquired methicillin-resistant Staphylococcus aureus NRS192 infected in human THP-1 cells assessed as bacterial count per mg of cell protein at low extracellular compound concentration after 24 hrs at pH 7.4; assay type: functional; conditions: pooled result: one value given for 6 cell lines, strains, targets or settings; how it was run: as §1
Staphylococcus aureus [19] = test: Antimicrobial activity against Panton-valentine leucocidin-positive community-acquired methicillin-resistant Staphylococcus aureus N4090440 infected in human THP-1 cells assessed as change in bacterial count after 24 hrs at pH 7.4; assay type: functional, organism-based; conditions: N4090440, THP-1, 24 h; how it was run: as §1
Staphylococcus aureus [20] = test: Antimicrobial activity against methicillin-susceptible Staphylococcus aureus ATCC 25923 infected in human keratinocytes assessed as bacterial count per mg of cell protein at high extracellular compound concentration after 24 hrs; assay type: functional
How it was run: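 Primary human skin keratinocytes were grown in defined keratinocyte serum-free medium and infected with S. aureus to 1.5 × 10^6 to 3.0 × 10^6 CFU/mg cell protein. Cells were exposed 24 h to increasing extracellular concentrations. Response was the log10 CFU change from the postphagocytosis inoculum, fitted by a Hill equation with slope 1. Cs is the concentration giving CFU equal to the original inoculum, found by graphical interpolation.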

Staphylococcus aureus [21] = test: Antimicrobial activity against methicillin-susceptible Staphylococcus aureus NRS52 infected in human THP-1 cells assessed as change in bacterial count after 24 hrs; assay type: functional, organism-based; conditions: NRS52, THP-1, 24 h; how it was run: as §2
Staphylococcus aureus [22] = test: Antimicrobial activity against hospital-acquired methicillin-resistant Staphylococcus aureus ATCC 33591 infected in human THP-1 cells assessed as bacterial count per mg of cell protein at low extracellular compound concentration after 24 hrs; assay type: functional; how it was run: as §2

## Nc1nc(/C(=N/O)C(=O)N[C@@H]2C(=O)N3C(C(=O)O)=C(/C=C4\CCN([C@@H]5CCNC5)C4=O)CS[C@H]23)ns1 [CEFTOBIPROLE]
Staphylococcus aureus [1]
  log10cfu: -1.05
Staphylococcus aureus [2]
  EC50: 0.07 µg/mL (≈ 0.131 µM)
Staphylococcus aureus [3]
  log10cfu: -0.97
Staphylococcus aureus [4]
  Activity: 1.45 × MIC
Staphylococcus aureus [5]
  log10cfu: -1.02
Staphylococcus aureus [6]
  EC50: 0.54 × MIC
Staphylococcus aureus [7]
  Activity: 1.45 × MIC
Staphylococcus aureus [8]
  log10cfu: 3.06
Staphylococcus aureus [9]
  Activity: 0.6 × MIC
Staphylococcus aureus [10]
  EC50: 0.77 × MIC
Staphylococcus aureus [11]
  log10cfu: 1.04
Staphylococcus aureus [12]
  EC50: 0.41 × MIC
Staphylococcus aureus [13]
  EC50: 0.77 × MIC
Staphylococcus aureus [14]
  EC50: 0.77 ×MIC
Staphylococcus aureus [15]
  EC50: 0.77 ×MIC
Staphylococcus aureus [16]
  EC50: 0.28 ×MIC
Staphylococcus aureus [17]
  Activity: 0.74 mg/L
Staphylococcus aureus [18]
  log10cfu: 2.74
Staphylococcus aureus [19]
  EC50: 0.33 ×MIC
Staphylococcus aureus [20]
  log10cfu: -0.94
Staphylococcus aureus [21]
  EC50: 0.19 µg/mL (≈ 0.355 µM)
Staphylococcus aureus [22]
  log10cfu: 2.47
